Experimental data reported in ChEMBL document CHEMBL1127543, “Dual angiotensin converting enzyme/thromboxane synthase inhibitors” (J Med Chem, 1994).
Active and inactive are the calls of the source. The rule behind the calls is not given here.

Experiments:
[1] = target: T1, Angiotensin-converting enzyme (Oryctolagus cuniculus, UniProt P12822); assay: Tested for 50% inhibition of Angiotensin converting enzyme(ACE) obtained from rabbit lung (in vitro)
T1 sequence (P12822 whole entry): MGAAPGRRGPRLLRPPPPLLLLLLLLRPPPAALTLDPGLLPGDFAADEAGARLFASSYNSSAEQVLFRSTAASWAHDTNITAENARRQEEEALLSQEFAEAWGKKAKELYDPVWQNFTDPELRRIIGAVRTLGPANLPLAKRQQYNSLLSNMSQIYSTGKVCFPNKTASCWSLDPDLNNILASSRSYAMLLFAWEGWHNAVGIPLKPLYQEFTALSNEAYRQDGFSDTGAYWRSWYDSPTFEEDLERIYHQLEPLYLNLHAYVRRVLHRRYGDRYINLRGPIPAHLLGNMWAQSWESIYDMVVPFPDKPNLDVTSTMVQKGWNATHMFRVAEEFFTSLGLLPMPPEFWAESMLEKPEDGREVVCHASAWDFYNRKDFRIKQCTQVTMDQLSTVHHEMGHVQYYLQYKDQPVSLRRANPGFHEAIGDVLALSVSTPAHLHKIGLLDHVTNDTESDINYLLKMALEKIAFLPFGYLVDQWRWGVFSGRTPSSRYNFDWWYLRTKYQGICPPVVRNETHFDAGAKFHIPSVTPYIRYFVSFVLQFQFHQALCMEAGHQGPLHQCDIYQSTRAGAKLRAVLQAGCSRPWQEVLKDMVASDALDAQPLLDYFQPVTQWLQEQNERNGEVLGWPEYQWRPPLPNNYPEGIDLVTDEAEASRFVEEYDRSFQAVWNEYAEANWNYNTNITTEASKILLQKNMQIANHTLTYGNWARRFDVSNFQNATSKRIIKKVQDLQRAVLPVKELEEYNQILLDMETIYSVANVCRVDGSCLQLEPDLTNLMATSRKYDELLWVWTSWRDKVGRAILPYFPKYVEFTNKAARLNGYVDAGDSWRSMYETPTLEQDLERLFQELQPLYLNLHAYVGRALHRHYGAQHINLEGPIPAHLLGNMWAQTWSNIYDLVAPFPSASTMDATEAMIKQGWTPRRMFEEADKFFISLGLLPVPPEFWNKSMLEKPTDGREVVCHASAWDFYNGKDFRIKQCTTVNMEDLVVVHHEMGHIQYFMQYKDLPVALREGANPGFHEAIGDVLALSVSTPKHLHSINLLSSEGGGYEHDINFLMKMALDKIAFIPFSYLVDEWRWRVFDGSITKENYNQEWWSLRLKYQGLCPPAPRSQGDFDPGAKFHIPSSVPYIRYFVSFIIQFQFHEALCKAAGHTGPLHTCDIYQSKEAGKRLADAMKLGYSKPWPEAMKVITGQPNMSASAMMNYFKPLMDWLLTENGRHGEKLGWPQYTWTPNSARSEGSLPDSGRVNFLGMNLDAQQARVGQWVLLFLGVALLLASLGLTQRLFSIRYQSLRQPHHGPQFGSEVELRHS
Procedure, shortened: (§1)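 ACE was partially purified from rabbit lung and incubated with the synthetic substrate Hip-His-Leu. The hippuric acid product was measured spectrophotometrically. IC50 was read graphically from a range of inhibitor concentrations within the assay's linear range. Each determination was done in duplicate and repeated once.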

Thromboxane-A synthase [2] = target: T2, Thromboxane-A synthase (Homo sapiens, UniProt P24557); assay: Tested for 50% inhibition of thromboxane synthase (TxS) in human platelets (in vitro)
T2 sequence (P24557 whole entry): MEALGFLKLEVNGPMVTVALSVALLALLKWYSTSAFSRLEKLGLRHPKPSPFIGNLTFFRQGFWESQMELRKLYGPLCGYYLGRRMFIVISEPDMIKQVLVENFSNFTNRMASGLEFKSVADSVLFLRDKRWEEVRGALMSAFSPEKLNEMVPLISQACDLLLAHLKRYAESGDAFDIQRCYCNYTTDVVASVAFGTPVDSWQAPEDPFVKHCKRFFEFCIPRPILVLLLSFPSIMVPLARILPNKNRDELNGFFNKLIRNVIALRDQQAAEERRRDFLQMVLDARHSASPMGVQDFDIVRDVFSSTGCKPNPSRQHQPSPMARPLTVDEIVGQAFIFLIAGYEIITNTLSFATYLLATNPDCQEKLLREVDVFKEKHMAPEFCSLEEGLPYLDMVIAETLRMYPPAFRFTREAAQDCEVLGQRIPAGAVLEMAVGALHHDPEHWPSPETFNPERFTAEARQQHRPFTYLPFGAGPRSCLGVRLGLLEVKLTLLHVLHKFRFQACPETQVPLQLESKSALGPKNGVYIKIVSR
Procedure, shortened: (§2)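 IC50 was obtained graphically from a range of compound concentrations within the linear range of the assay. Determinations were made in duplicate and repeated once.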

Rattus norvegicus [3] = assay: Antihypertensive activity was measured in spontaneously hypertensive rat (SHR) by measuring the blood pressure on interarterial administration at dose of 1 mg/kg; Not significant; assay type: functional, organism-based; design: dose 1 mg/kg; conditions: Artery
Procedure, shortened: (§3)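 Conscious, fully ambulatory SHR (250–280 g) were fitted with an arterial catheter led through an infusion swivel inside a protective spring. After 24 h recovery from surgery, rats were housed singly. Mean arterial pressure was recorded continuously after dosing over a 6-h period, with later readings up to 24 h. Rats had chow and tap water freely under a 12-h light cycle.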

Rattus norvegicus [4] = assay: Antihypertensive activity was measured in spontaneously hypertensive rat (SHR) by measuring the blood pressure after 24 hours on interarterial administration at dose of 1 mg/kg; Not significant; assay type: functional, organism-based; design: dose 1 mg/kg; conditions: Artery; procedure, shortened: as §3
Rattus norvegicus [5] = assay: Tested for percent inhibition of maximum angiotensin I (AI) pressor response in rats on oral administration of 300 mg/kg after 0.5 hr; assay type: functional
Procedure, shortened: (§4)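 Conscious catheterized SHR were prepared as for blood pressure recording. At set times after dosing, angiotensin I was injected intraarterially in 0.5 mL. The rise in arterial pressure was recorded and expressed as percent inhibition of the angiotensin I pressor response.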

Rattus norvegicus [6] = assay: Antihypertensive activity was measured in spontaneously hypertensive rat (SHR) by measuring the maximum blood pressure when administered orally at dose of 5 mg/kg after 3 h; assay type: functional; conditions: route oral; procedure, shortened: as §3
Thromboxane-A synthase [7] = target: T2, Thromboxane-A synthase; assay: Tested for 50% inhibition of thromboxane synthase (TxS) in human platelets (in vitro); Not active; procedure, shortened: as §2
Rattus norvegicus [8] = assay: Tested for percent inhibition of maximum angiotensin I (AI) pressor response in rats on oral administration of 300 mg/kg after 2 hr; assay type: functional; procedure, shortened: as §4
Rattus norvegicus [9] = assay: Antihypertensive activity was measured in spontaneously hypertensive rat (SHR) by measuring the blood pressure after 24 hours when administered orally at dose of 5 mg/kg; assay type: functional; conditions: route oral
Procedure, shortened: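 Conscious, unrestrained, fully ambulatory SHR (250–280 g) fed normal pellet chow with free access to tap water, on a 12-h light cycle. Oral dosing used a vehicle at 1 mL/kg po. The read-out was the change in mean arterial pressure from control.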

[10] = target: T1, Angiotensin-converting enzyme; assay: Tested for 50% inhibition of Angiotensin converting enzyme(ACE) obtained from rabbit lung (in vitro); Not active; procedure, shortened: as §1
Rattus norvegicus [11] = species: Rattus norvegicus; conditions: 10 mg/kg
Rattus norvegicus [12] = assay: Tested for percent inhibition of maximum angiotensin I (AI) pressor response in rats on oral administration of 300 mg/kg after 4 hr; assay type: functional; procedure, shortened: as §4
Rattus norvegicus [13] = assay: Antihypertensive activity was measured in spontaneously hypertensive rat (SHR) by measuring the maximum blood pressure when administered orally at dose of 10 mg/kg after 4 h; assay type: functional; conditions: route oral; procedure, shortened: as §3
Rattus norvegicus [14] = assay: Antihypertensive activity was measured in spontaneously hypertensive rat (SHR) by measuring the blood pressure on interarterial administration at dose of 1 mg/kg after 4 h; assay type: functional, Artery; procedure, shortened: as §3
Rattus norvegicus [15] = assay: Antihypertensive activity was measured in spontaneously hypertensive rat (SHR) by measuring the maximum blood pressure when administered orally at dose of 10 mg/kg after 4 hr; assay type: functional; conditions: route oral; procedure, shortened: as §3
Rattus norvegicus [16] = assay: Antihypertensive activity was measured in spontaneously hypertensive rat (SHR) by measuring the blood pressure after 24 hours when administered orally at dose of 10 mg/kg; assay type: functional; conditions: route oral; procedure, shortened: as §3

Row | Compound | IC50 [1] [µM] | IC50 (Thromboxane-A synthase [2]) [µM] | inhibition in vivo at 300 mg/kg (Rattus norvegicus [8]) [%] | IC50 [10] | also measured
1 | Cn1c(-c2cccnc2)c(CCCCCC(=O)NCCCC[C@H](N[C@@H]2CCc3ccccc3N(CC(=O)O)C2=O)C(=O)O)c2cc(Cl)ccc21 | 0.006 | 0.004 | – | – | Max delta BP (Rattus norvegicus [3]): inactive; Delta blood pressure (Rattus norvegicus [4]): inactive; inhibition in vivo at 300 mg/kg (Rattus norvegicus [5]): 81%
2 | Cc1c(-c2cccnc2)n(CCCCCCCC(=O)O[C@@H]2C[C@H](N[C@@H](CCc3ccccc3)C(=O)O)C(=O)N(CC(=O)O)c3ccccc32)c2ccccc12 | 0.09 | 0.02 | – | – | –
3 | CCOC(=O)C(CCc1ccccc1)NC(C)C(=O)N1CCC[C@H]1C(=O)O (single isomer, unassigned) | – | – | 100 | – | Max delta BP (Rattus norvegicus [6]): -28 mmHg; IC50 (Thromboxane-A synthase [7]): Not Active; Delta blood pressure (Rattus norvegicus [9]): -17 mmHg
4 | Cc1c(-c2cccnc2)n(CCCCC(=O)O)c2ccccc12 | – | – | – | Not Active | –
5 | Cc1c(-c2cccnc2)n(CCCCP(=O)(O)OC2CCc3ccccc3N(CC(=O)O)C2=O)c2ccccc12 (stereo not given) | 0.03 | 0.02 | – | – | –
6 | Cn1c(-c2cccnc2)c(CCCCCC(=O)N2CCC(NCCCC[C@H](N[C@@H]3CCc4ccccc4N(CC(=O)[O-])C3=O)C(=O)[O-])CC2)c2cc(Cl)ccc21.[Na+].[Na+] | 0.012 | 0.02 | 76 | – | Delta blood pressure (Rattus norvegicus [11]): inactive; inhibition in vivo at 300 mg/kg (Rattus norvegicus [12]): 51%; Max delta BP (Rattus norvegicus [13]): -35 mmHg; Delta blood pressure (Rattus norvegicus [4]): inactive; Max delta BP (Rattus norvegicus [14]): -24 mmHg
7 | Cc1c(-c2cccnc2)n(CCCCCCCC(=O)O)c2ccccc12 | – | – | – | Not Active | –
8 | Cn1c(-c2cccnc2)c(CCCCCC(=O)O)c2cc(Cl)ccc21 | – | – | – | Not Active | –
9 | NCCCC[C@H](N[C@@H]1CCc2ccccc2N(CC(=O)O)C1=O)C(=O)O | 0.007 | – | 70 | – | Max delta BP (Rattus norvegicus [15]): -30 mmHg; Delta blood pressure (Rattus norvegicus [16]): -18 mmHg
10 | Cc1c(-c2cccnc2)n(CCCCP(=O)(O)O)c2ccccc12 | – | 0.1 | – | Not Active | –
